Source: ChEMBL document CHEMBL2424622, “Development of amino-pyrimidine inhibitors of c-Jun N-terminal kinase (JNK): kinase profiling guided optimization of a 1,2,3-benzotriazole lead” (Bioorg Med Chem Lett, 2013)

Experiments:
[1] = tested on: Tyrosine-protein kinase ABL1 (Homo sapiens), P00519 [Q252H]; assay: Competitive binding affinity to ABL1 Q252H mutant (unknown origin) at 10 uM in presence of ATP relative to control
[2] = biological target: Ribosomal protein S6 kinase alpha-4 (Homo sapiens) (UniProt O75676); assay: Competitive binding affinity to RPS6KA4 kinase domain 1 (unknown origin) at 10 uM in presence of ATP relative to control
[3] = organism: Homo sapiens; assay: Competitive binding affinity to EGFR E746 to A750 deletion mutant (unknown origin) at 10 uM in presence of ATP relative to control
Summary of the method: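 Screened at 10 µM in an in vitro ATP-site competition binding assay across a diverse panel of 128 kinases, with this kinase as one panel member. Readout is binding relative to control.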

[4] = tested on: HCT-116; assay: Cytotoxicity against human HCT116 cells assessed as cell viability by WST-1 reduction assay; assay type: cell-based
Summary of the method: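 Cytotoxicity was measured in an HCT-116 cell proliferation assay as reduction of WST-1 reagent. Values are the mean of at least three experiments.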

[5] = biological target: Death-associated protein kinase 1 (Homo sapiens, UniProt P53355); assay: Competitive binding affinity to DAPK1 (unknown origin) at 10 uM in presence of ATP relative to control
[6] = tested on: Epidermal growth factor receptor (Homo sapiens), P00533 [L858R]; assay: Competitive binding affinity to EGFR L858R mutant (unknown origin) at 10 uM in presence of ATP relative to control
Summary of the method: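 In vitro ATP-site competition binding assay, part of profiling against a diverse panel of 128 kinases. Each compound was tested at a single concentration of 10 µM. Kinome selectivity was summarized as S15 selectivity scores.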

[7] = tested on: T1, Receptor-type tyrosine-protein kinase FLT3 (Homo sapiens), P36888 [D835Y]; assay: Competitive binding affinity to FLT3 D835Y mutant (unknown origin) at 10 uM in presence of ATP relative to control
T1 sequence (whole entry): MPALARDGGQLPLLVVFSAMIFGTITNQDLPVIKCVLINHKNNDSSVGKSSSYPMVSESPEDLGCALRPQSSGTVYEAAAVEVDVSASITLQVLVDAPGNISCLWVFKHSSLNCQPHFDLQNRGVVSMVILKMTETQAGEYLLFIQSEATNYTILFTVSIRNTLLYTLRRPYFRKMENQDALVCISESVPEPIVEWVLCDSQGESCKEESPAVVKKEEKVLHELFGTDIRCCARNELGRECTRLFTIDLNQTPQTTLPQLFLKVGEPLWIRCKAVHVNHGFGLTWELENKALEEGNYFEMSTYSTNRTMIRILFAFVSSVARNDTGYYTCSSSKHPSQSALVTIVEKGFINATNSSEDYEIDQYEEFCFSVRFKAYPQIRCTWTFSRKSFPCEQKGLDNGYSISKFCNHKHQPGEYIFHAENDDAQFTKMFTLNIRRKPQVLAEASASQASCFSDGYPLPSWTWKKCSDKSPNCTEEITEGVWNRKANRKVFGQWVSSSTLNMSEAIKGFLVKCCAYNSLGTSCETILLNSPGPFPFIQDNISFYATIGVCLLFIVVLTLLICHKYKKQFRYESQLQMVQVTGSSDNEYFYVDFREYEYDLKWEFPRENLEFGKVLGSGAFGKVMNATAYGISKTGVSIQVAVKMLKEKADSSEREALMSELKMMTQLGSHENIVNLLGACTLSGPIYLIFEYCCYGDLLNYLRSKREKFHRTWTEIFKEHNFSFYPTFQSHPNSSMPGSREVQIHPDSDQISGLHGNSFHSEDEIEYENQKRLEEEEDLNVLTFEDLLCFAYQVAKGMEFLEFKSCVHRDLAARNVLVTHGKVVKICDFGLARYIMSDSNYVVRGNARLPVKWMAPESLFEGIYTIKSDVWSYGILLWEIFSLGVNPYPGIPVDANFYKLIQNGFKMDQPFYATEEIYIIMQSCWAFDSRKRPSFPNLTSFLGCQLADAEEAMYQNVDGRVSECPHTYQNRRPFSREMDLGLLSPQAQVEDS

[8] = biological target: Non-receptor tyrosine-protein kinase TYK2 (Homo sapiens) (UniProt P29597); assay: Competitive binding affinity to TYK2 kinase domain 2 (unknown origin) at 10 uM in presence of ATP relative to control
[9] = biological target: T2, Serine/threonine-protein kinase D2 (Homo sapiens) (UniProt Q9BZL6); assay: Competitive binding affinity to PRKD2 (unknown origin) at 10 uM in presence of ATP relative to control
T2 sequence (whole entry): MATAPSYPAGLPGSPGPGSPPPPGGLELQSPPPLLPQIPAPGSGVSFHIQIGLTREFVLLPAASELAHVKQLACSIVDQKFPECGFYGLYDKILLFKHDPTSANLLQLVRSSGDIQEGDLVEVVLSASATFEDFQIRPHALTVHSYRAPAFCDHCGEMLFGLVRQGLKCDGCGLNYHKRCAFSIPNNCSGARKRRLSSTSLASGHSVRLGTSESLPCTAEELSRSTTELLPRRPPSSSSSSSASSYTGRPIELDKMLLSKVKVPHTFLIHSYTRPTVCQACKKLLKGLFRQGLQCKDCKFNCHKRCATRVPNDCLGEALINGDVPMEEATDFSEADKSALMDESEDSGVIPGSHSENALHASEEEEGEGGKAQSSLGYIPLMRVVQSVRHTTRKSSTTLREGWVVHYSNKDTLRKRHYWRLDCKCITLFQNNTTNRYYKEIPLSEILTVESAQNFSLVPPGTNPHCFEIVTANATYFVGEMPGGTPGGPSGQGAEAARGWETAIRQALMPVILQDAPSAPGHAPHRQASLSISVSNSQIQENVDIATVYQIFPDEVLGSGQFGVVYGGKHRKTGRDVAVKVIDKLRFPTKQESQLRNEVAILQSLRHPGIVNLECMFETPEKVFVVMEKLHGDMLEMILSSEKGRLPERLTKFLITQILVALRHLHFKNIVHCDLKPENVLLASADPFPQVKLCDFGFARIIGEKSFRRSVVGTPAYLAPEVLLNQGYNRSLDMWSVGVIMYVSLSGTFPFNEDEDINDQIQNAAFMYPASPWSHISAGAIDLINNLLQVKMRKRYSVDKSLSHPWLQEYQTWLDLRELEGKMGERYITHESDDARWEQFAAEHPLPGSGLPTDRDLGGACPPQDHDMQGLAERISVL

[10] = biological target: Serine/threonine-protein kinase 25 (Homo sapiens) (UniProt O00506); assay: Competitive binding affinity to YSK1 (unknown origin) at 10 uM in presence of ATP relative to control
[11] = tested on: Tyrosine-protein kinase ABL1 (Homo sapiens), P00519 [H396P]; assay: Competitive binding affinity to ABL1 H396P mutant (unknown origin) at 10 uM in presence of ATP relative to control

Chain of Epidermal growth factor receptor (Homo sapiens), P00533 [L858R] (P00533 whole entry L858R): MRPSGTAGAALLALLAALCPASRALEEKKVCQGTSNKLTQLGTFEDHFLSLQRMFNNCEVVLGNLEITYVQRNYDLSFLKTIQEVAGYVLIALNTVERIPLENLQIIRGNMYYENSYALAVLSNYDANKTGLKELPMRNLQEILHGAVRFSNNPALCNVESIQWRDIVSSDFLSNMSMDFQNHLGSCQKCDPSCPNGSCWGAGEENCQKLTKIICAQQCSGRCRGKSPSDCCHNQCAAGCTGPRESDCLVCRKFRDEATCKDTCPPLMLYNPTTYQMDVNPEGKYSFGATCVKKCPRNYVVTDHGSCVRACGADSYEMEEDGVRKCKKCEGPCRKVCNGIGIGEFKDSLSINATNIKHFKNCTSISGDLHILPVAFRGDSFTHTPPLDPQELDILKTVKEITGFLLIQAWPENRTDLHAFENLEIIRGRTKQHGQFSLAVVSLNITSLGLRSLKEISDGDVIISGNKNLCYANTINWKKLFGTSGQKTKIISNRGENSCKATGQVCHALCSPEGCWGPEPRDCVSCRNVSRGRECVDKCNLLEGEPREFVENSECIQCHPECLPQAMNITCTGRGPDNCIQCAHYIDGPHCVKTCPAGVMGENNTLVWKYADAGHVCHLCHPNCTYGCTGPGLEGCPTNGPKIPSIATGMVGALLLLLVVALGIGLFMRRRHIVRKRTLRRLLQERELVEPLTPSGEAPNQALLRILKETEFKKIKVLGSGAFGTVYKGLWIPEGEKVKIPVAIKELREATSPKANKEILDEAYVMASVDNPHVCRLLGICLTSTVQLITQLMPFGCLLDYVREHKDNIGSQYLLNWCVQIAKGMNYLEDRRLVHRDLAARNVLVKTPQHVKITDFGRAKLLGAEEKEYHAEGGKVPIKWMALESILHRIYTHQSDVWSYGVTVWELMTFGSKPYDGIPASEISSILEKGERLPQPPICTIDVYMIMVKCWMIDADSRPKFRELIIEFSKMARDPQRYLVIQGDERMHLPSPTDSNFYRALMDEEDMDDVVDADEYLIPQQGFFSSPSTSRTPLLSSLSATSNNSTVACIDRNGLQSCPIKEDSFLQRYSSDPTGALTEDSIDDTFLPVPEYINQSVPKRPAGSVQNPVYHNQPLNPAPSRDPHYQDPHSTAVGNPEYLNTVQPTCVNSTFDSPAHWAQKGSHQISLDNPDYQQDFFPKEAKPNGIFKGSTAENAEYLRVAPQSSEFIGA
Chain of Death-associated protein kinase 1 (P53355 whole entry, looked up): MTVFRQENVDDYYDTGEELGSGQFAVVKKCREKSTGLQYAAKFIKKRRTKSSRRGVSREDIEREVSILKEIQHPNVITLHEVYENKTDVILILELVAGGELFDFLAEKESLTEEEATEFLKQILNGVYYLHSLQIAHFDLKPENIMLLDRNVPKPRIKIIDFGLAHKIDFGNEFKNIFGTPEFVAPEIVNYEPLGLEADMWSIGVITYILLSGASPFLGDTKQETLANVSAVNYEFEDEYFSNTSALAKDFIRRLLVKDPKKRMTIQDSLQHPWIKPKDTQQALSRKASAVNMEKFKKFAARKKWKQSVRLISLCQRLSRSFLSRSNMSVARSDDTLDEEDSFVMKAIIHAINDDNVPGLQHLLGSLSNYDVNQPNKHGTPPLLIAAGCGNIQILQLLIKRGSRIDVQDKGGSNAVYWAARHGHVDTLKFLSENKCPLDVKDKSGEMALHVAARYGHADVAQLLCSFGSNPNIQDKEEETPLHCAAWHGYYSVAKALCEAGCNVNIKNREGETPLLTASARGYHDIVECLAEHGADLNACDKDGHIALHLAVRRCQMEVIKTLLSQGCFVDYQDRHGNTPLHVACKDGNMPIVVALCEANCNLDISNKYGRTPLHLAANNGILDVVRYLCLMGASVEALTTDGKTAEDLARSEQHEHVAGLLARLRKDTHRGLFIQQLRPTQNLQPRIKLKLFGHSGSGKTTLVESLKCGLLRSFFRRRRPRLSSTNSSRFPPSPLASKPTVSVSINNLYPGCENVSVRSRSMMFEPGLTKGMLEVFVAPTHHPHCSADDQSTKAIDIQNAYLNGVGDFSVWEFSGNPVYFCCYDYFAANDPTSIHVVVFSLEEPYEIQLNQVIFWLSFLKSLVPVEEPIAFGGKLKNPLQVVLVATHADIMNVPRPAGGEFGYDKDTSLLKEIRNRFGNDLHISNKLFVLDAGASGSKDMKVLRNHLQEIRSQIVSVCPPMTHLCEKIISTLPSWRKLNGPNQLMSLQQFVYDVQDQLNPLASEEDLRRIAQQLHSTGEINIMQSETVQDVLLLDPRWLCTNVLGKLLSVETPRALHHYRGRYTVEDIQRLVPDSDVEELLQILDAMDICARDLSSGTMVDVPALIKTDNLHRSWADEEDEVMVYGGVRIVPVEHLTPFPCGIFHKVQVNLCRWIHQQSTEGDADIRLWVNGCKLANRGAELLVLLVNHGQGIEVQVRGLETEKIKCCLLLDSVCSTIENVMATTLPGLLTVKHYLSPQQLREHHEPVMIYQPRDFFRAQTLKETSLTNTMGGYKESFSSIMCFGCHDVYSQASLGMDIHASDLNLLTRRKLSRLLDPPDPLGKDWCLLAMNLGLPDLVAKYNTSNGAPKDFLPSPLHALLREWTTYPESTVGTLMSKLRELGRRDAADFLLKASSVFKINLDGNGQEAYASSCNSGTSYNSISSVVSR
Chain of Non-receptor tyrosine-protein kinase TYK2 (Homo sapiens) (P29597 whole entry, the tested form may be a part): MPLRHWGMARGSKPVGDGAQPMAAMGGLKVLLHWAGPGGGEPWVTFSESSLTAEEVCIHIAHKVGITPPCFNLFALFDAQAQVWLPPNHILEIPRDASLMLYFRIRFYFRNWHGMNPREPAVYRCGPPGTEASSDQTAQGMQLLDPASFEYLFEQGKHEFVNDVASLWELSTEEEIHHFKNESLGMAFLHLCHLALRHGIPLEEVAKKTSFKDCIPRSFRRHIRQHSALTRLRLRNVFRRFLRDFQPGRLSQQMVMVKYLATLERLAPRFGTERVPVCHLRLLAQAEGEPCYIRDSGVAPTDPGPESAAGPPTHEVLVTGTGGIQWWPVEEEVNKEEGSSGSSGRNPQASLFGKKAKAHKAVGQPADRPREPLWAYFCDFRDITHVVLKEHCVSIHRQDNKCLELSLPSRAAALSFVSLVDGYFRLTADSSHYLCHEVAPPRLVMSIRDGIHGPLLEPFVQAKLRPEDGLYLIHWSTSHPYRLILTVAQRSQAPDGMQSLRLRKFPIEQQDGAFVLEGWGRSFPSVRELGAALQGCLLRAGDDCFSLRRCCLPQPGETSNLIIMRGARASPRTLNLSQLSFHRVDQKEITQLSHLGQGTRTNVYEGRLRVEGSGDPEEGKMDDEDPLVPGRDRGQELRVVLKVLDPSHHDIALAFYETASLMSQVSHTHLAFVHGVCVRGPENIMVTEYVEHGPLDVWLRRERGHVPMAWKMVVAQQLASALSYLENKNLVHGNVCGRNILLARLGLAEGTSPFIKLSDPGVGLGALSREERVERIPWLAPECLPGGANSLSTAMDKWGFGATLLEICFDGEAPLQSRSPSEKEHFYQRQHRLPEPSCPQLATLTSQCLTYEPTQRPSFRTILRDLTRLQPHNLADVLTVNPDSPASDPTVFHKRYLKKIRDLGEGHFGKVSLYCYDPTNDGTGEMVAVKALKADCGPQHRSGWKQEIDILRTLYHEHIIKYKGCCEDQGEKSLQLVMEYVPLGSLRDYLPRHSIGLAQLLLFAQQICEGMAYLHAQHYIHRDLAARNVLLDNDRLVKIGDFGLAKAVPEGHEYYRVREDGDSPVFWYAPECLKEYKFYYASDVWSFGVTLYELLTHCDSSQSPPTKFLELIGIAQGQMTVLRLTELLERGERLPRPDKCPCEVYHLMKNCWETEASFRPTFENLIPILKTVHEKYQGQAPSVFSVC
Chain of Serine/threonine-protein kinase 25 (Homo sapiens) (O00506 whole entry, looked up): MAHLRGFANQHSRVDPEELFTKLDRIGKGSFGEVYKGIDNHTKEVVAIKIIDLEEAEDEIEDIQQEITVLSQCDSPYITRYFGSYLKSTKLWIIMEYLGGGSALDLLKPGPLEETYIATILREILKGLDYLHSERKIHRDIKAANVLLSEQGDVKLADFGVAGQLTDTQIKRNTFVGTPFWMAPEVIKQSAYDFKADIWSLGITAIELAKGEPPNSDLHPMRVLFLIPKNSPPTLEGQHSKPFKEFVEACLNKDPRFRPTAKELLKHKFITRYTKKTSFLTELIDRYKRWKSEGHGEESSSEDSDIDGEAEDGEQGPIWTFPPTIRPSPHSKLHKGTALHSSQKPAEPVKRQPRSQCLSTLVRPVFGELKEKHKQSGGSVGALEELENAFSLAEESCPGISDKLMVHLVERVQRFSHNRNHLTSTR
Chain of Ribosomal protein S6 kinase alpha-4 (Homo sapiens) (O75676 whole entry, looked up, the tested form may be a part): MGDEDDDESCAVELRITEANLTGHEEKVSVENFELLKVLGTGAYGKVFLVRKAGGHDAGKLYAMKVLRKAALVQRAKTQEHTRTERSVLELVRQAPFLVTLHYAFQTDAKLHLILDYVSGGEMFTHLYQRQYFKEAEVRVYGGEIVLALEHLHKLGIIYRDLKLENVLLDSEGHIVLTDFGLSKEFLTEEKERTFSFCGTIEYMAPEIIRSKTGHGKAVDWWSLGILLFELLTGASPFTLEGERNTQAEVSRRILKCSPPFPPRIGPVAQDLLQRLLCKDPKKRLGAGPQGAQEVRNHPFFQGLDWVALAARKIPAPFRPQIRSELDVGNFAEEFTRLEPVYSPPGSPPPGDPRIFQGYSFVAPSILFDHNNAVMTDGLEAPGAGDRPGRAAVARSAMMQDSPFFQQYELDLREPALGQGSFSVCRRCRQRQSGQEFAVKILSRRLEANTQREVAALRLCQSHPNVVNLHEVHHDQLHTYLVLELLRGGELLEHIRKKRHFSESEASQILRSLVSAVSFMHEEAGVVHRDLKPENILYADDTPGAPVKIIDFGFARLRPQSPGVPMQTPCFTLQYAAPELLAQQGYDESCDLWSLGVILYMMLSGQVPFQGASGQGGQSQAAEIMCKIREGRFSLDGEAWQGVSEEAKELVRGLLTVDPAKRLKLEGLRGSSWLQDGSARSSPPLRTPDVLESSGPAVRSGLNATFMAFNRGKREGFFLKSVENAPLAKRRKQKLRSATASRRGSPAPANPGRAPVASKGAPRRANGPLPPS

SMILES | inhibition [1] [%] | inhibition [2] [%] | inhibition [3] [%] | IC50 [4] [µM] | inhibition [5] [%] | inhibition [6] [%] | inhibition [7] [%] | inhibition [8] [%] | inhibition [9] [%] | inhibition [10] [%] | inhibition [11] [%]
O[C@H]1CC[C@H](Nc2nccc(-n3nnc4ccccc43)n2)CC1 | 74 | < 50 | < 50 | 1.2 | 98 | < 50 | 99 | < 50 | 98 | 78 | < 50
CS(=O)(=O)CCCOc1cccc2c1ccn2-c1ccnc(N[C@H]2CC[C@H](C(=O)N3CCC(O)CC3)CC2)n1 |  |  |  |  | > 85 |  |  |  |  |  | 
O[C@H]1CC[C@H](Nc2nccc(-n3ncc4ccccc43)n2)CC1 | < 50 | < 50 | 99 |  | < 50 | < 50 | 100 | < 50 | 91 | 77 | < 50
O[C@H]1CC[C@H](Nc2nccc(-c3n[nH]c4ccccc34)n2)CC1 | < 50 | 99 | < 50 |  |  | < 50 | 100 | 86 |  |  | < 50
O[C@H]1CC[C@H](Nc2nccc(-n3ccc4ccccc43)n2)CC1 | < 50 | < 50 | < 50 |  | < 50 | < 50 | < 50 | < 50 | 88 | 74 | < 50
O=C([C@H]1CC[C@H](Nc2nccc(-n3nnc4ccccc43)n2)CC1)N1CCOCC1 |  |  |  | 20 |  |  |  |  |  |  | 
N[C@H]1CC[C@H](Nc2nccc(-n3nnc4ccccc43)n2)CC1 |  |  |  | 0.77 |  |  |  |  |  |  | 
